Assay results taken from ChEMBL document CHEMBL1140904, “Synthesis and analysis of novel glycerolipids for the treatment of metabolic syndrome” (J Med Chem, 2009).

What was measured:
Rattus norvegicus [1] = test: Effect on fatty acid composition in Wistar rat assessed as change in plasma 18;2, n-6 level at 250 uM, po after 6 days; format: functional
Rattus norvegicus [2] = test: Effect on fatty acid composition in Wistar rat assessed as change in liver 18;2, n-6 level at 85 uM, po after 6 days; format: functional
Method in brief: (§1)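 Male Wistar rats were gavaged once daily for 6 days with compound in 0.5% CMC at 85 or 250 µmol TTA-equivalent per animal. Controls received palmitic acid. Liver was homogenized in 0.25 M sucrose/10 mM HEPES pH 7.4/1 mM EDTA at 0-4 °C. Lipids were extracted with chloroform:methanol 2:1 and spiked with 21:0 internal standard. Fatty acids were BF3-methanol transesterified and quantified as wt%. Values are mean ± SD, n=5.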

Rattus norvegicus [3] = test: Effect on fatty acid composition in Wistar rat assessed as change in liver saturated fatty acid level at 85 uM, po after 6 days; format: functional; method in brief: as §1
Rattus norvegicus [4] = test: Effect on fatty acid composition in Wistar rat assessed as change in plasma PUFA level at 85 uM, po after 6 days; format: functional
Rattus norvegicus [5] = test: Effect on fatty acid composition in Wistar rat assessed as change in plasma LCn-6/18:2 level at 85 uM, po after 6 days; format: functional
Rattus norvegicus [6] = test: Induction of PPAR-alpha-regulated HMG-CoA synthase activity in po dosed Wistar rat after 6 days; format: functional, organism-based
Method in brief: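 Wistar rats were gavaged daily for 6 days at 85 or 250 µmol TTA-equivalent in 0.5% CMC, with palmitic acid controls. HMG-CoA synthase activity was assayed in the liver postnuclear fraction by the Clinkenbeard method. Mean ± SD, 5 rats/group.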

Rattus norvegicus [7] = test: Decrease in plasma cholesterol level in po dosed Wistar rat after 6 days; format: functional, organism-based
Method in brief: (§2)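 Male Wistar rats (170-210 g), housed in pairs with chow and water, were gavaged once daily for 6 days with test lipid in 0.5% (w/v) carboxymethylcellulose at 85 or 250 µmol TTA-equivalent per animal. Controls received palmitic acid in CMC. Plasma triacylglycerol and cholesterol were measured with an enzymatic kit, and liver levels were also determined. Values are mean ± SD, n=5 rats.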

Rattus norvegicus [8] = test: Effect on fatty acid composition in Wistar rat assessed as change in plasma MUFA level at 250 uM, po after 6 days; format: functional
Rattus norvegicus [9] = test: Effect on fatty acid composition in Wistar rat assessed as change in liver MUFA level at 85 uM, po after 6 days; format: functional; method in brief: as §1
Rattus norvegicus [10] = test: Effect on fatty acid composition in Wistar rat assessed as change in liver PUFA level at 85 uM, po after 6 days; format: functional; method in brief: as §1
Rattus norvegicus [11] = test: Effect on fatty acid composition in Wistar rat assessed as change in plasma MUFA level at 85 uM, po after 6 days; format: functional
Rattus norvegicus [12] = test: Effect on fatty acid composition in Wistar rat assessed as change in plasma 18;2, n-6 level at 85 uM, po after 6 days; format: functional
Rattus norvegicus [13] = test: Effect on fatty acid composition in Wistar rat assessed as change in plasma PUFA level at 250 uM, po after 6 days; format: functional
Rattus norvegicus [14] = test: Effect on fatty acid composition in Wistar rat assessed as change in plasma saturated fatty acid level at 85 uM, po after 6 days; format: functional
Rattus norvegicus [15] = test: Effect on fatty acid composition in Wistar rat assessed as change in plasma saturated fatty acid level at 250 uM, po after 6 days; format: functional
Rattus norvegicus [16] = test: Effect on fatty acid composition in Wistar rat assessed as change in liver LCn-6/18:2 level at 85 uM, po after 6 days; format: functional; method in brief: as §1
Rattus norvegicus [17] = test: Effect on fatty acid composition in Wistar rat assessed as change in plasma LCPUFA, n-6 level at 250 uM, po after 6 days; format: functional
Liver [18] = test: Drug level in Wistar rat liver at 85 uM, po after 6 days; format: ADME, organism-based; details: in vivo, 144 h; method in brief: as §1
Rattus norvegicus [19] = test: Induction of PPAR-alpha-regulated fatty acyl-CoA oxidase activity in po dosed Wistar rat after 6 days; format: functional, organism-based
Method in brief: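 Rats were dosed by gastric intubation for 6 days at 85 or 250 µmol TTA-equivalent in 0.5% CMC, with palmitic acid controls. Fatty acyl-CoA oxidase was measured in the liver postnuclear fraction by a coupled assay, following H2O2 production as the rise in dichlorofluorescein absorbance with palmitoyl-CoA. Mean ± SD, n=5.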

Rattus norvegicus [20] = test: Plasma concentration in Wistar rat at 85 uM, po after 6 days; format: ADME, organism-based; details: in vivo, 144 h
Rattus norvegicus [21] = test: Decrease in plasma triacylglycerol level in po dosed Wistar rat after 6 days; format: functional, organism-based; method in brief: as §2
Rattus norvegicus [22] = test: Increase in [1-14C]palmitoyl-CoA oxidation in po dosed Wistar rat liver homogenate after 6 days; format: functional, organism-based
Method in brief: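 Rats were dosed by gastric intubation for 6 days with 85 or 250 µmol TTA-equivalent in 0.5% CMC, with palmitic acid controls. Liver was homogenized in 0.25 M sucrose, 10 mM HEPES pH 7.4, 1 mM EDTA at 0-4 °C. Palmitoyl-CoA oxidation was read as acid-soluble products from [1-14C]-palmitoyl-CoA in the postnuclear fraction. Mean ± SD, n=5.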

Rattus norvegicus [23] = test: Effect on fatty acid composition in Wistar rat assessed as change in liver LCPUFA, n-6 level at 250 uM, po after 6 days; format: functional; method in brief: as §1
Rattus norvegicus [24] = test: Plasma concentration in Wistar rat at 250 uM, po after 6 days; format: ADME, organism-based; details: in vivo, 144 h
Rattus norvegicus [25] = test: Effect on fatty acid composition in Wistar rat assessed as change in liver LCPUFA, n-6 level at 85 uM, po after 6 days; format: functional; method in brief: as §1
Rattus norvegicus [26] = test: Effect on fatty acid composition in Wistar rat assessed as change in plasma LCPUFA, n-6 level at 85 uM, po after 6 days; format: functional
Rattus norvegicus [27] = test: Induction of PPAR-alpha-regulated CPT2 activity in po dosed Wistar rat after 6 days; format: functional, organism-based
Method in brief: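 Wistar rats were dosed orally for 6 days (85 or 250 µmol TTA-equivalent in 0.5% CMC; palmitic acid controls). CPT-II activity was measured in the liver mitochondrial fraction, prepared from sucrose/HEPES pH 7.4/EDTA homogenate at 0-4 °C. Means ± SD from 5 rats per group.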

Liver [28] = test: Drug level in Wistar rat liver at 250 uM, po after 6 days; format: ADME, organism-based; details: in vivo, 144 h; method in brief: as §1
Rattus norvegicus [29] = test: Effect on fatty acid composition in Wistar rat assessed as change in liver LCn-6/18:2 level at 250 uM, po after 6 days; format: functional; method in brief: as §1
Rattus norvegicus [30] = test: Effect on fatty acid composition in Wistar rat assessed as change in plasma LCn-6/18:2 level at 250 uM, po after 6 days; format: functional
Rattus norvegicus [31] = test: Effect on fatty acid composition in Wistar rat assessed as change in liver saturated fatty acid level at 250 uM, po after 6 days; format: functional; method in brief: as §1
Rattus norvegicus [32] = test: Effect on fatty acid composition in Wistar rat assessed as change in liver PUFA level at 250 uM, po after 6 days; format: functional; method in brief: as §1
Rattus norvegicus [33] = test: Effect on fatty acid composition in Wistar rat assessed as change in liver 18;2, n-6 level at 250 uM, po after 6 days; format: functional; method in brief: as §1
Rattus norvegicus [34] = test: Effect on fatty acid composition in Wistar rat assessed as change in liver MUFA level at 250 uM, po after 6 days; format: functional; method in brief: as §1

CCCCCCCCCCCCCCSCC(=O)O [TETRADECYLTHIOACETIC ACID]
Activity (Rattus norvegicus [1]): 19.68%
Activity (Rattus norvegicus [2]): 11.15%
Activity (Rattus norvegicus [3]): 39.67%
Activity (Rattus norvegicus [4]): 2.47%
Activity (Rattus norvegicus [5]): 1.03%
Activity (Rattus norvegicus [6]): Dose-dependent effect
Activity (Rattus norvegicus [7]): Dose-dependent effect
Activity (Rattus norvegicus [8]): 21.32%
Activity (Rattus norvegicus [9]): 17.35%
Activity (Rattus norvegicus [10]): 5.44%
Activity (Rattus norvegicus [11]): 23.49%
Activity (Rattus norvegicus [12]): 18.46%
Activity (Rattus norvegicus [13]): 2.24%
Activity (Rattus norvegicus [14]): 36.02%
Activity (Rattus norvegicus [15]): 35%
Activity (Rattus norvegicus [16]): 2.34%
Activity (Rattus norvegicus [17]): 20.82%
Drug uptake (Liver [18]): 0.36%
Activity (Rattus norvegicus [19]): Dose-dependent effect
Drug uptake (Rattus norvegicus [20]): 0.32%
Activity (Rattus norvegicus [21]): Dose-dependent effect
Activity (Rattus norvegicus [22]): Dose-dependent effect
Activity (Rattus norvegicus [23]): 27.66%
Drug uptake (Rattus norvegicus [24]): 1.6%
Activity (Rattus norvegicus [25]): 25.7%
Activity (Rattus norvegicus [26]): 18.75%
Activity (Rattus norvegicus [27]): Dose-dependent effect
Drug uptake (Liver [28]): 2.03%
Activity (Rattus norvegicus [29]): 2.56 dimensionless ratio
Activity (Rattus norvegicus [30]): 1.06%
Activity (Rattus norvegicus [31]): 38.71%
Activity (Rattus norvegicus [32]): 4.94%
Activity (Rattus norvegicus [33]): 11.02%
Activity (Rattus norvegicus [34]): 16.86%
